Results gathered from unrelated publications.
Compare with care: the assays were run in different laboratories.
Cell line: MDA-MB-435
Observed: cell growth or viability

SMILES | method | tested at | time | endpoint | result
COc1ccc(C(=O)/C=C/c2cccnc2)cc1S(N)(=O)=O | SRB | 10 µM | – | inhibition | 26%
CCOC(=O)c1[nH]c(Br)c(-c2ccc(OC(F)(F)F)cc2)c1Br | SRB | – | – | IC50 | 1700 nM
COc1ccc(N(C)c2nc(C)nc3c2C[C@@H](C)C3)cc1 (racemic) | SRB | – | – | IC50 | 17 nM
O=C1NC(=NCc2cccs2)S/C1=C\c1ccc2ncccc2c1 | – | – | – | IC50 | 6600 nM
COc1ccc(C(=O)/C=C/c2ccc(Cl)c(Cl)c2)cc1S(N)(=O)=O | SRB | – | 48 h | GI50 | 2400 nM
COc1ccc(-c2ccc(-c3ccc(C(=N)N)nc3)s2)cc1 | SRB | – | – | GI50 | 1730 nM
CCOC(=O)c1[nH]c(Br)c(-c2cccc(OC)c2)c1Br | SRB | – | – | IC50 | 633 nM
COc1cccc(Oc2ccccc2NC(=O)CNC(=O)c2cccc3ccccc23)c1 | SRB | – | 48 h | GI50 | 70.8 nM
CCOC(=O)c1[nH]c(Br)c(-c2ccc(Cl)c(Cl)c2)c1Br | SRB | – | – | IC50 | 806 nM
COc1ccccc1/C=C/C(=O)c1ccc(OC)c(S(N)(=O)=O)c1 | SRB | 10 µM | – | inhibition | 73%
COc1cc(Nc2nccc(-c3cnn4nc(OC)ccc34)n2)cc(C(F)(F)F)c1 | ATP luminescence | – | – | IC50 | 130 nM
COc1ccc(C(=O)/C=C/c2cccc3ccccc23)cc1S(N)(=O)=O | SRB | 10 µM | – | inhibition | 95%
CCOC(=O)c1[nH]c(Br)c(-c2ccc(OC)c(F)c2)c1Br | SRB | – | – | IC50 | 539 nM
